Drawing on ChEMBL document CHEMBL3045405, “Enantioselective oxidative damage of chiral pesticide dichlorprop to maize” (J Agric Food Chem, 2011), this text covers inhibition and Activity for three compounds.

The nature of data set [1]: Phytotoxicity against Zea mays (maize) assessed as inhibition of shoot height at 0.05 mg/L and at 25 degC/20 degC day/night temperature 14 hr photoperiod for 3 days. The format is organism-based. Particulars: in vivo. Summed up: (§1)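 Maize seeds were surface-sterilized in 3% H2O2 for 10 min and germinated on moist filter paper at 27 °C in the dark. Seedlings were exposed to (rac)-, (S)- or (R)-DCPP in sterile deionized water (0–1.0 mg L-1), with solutions renewed daily, at 80% relative humidity and repositioned daily. Fresh weight, root length and shoot height were compared with the water control after 3 days.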

In data set [2] the test system is Zea mays. Briefly: Induction of hydroxyl radical production in Zea mays (maize) root assessed as ROS adducts formation at 1 mg/L measured after 3 days by EPR analysis. The format is organism-based. To be noted: in vivo, 72 h. Summed up: (§2)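 Roots of maize exposed for 3 days were rinsed in ice-cold 0.1 M CaCl2. Under nitrogen, 0.5 g was homogenized with 1.0 mL of fresh 100 mM PBN in DMSO, incubated 37 °C for 15 min, and centrifuged 4500 rpm, 3 min, 4 °C. Signal expressed relative to control.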

Data set [3] in a line: Phytotoxicity against Zea mays (maize) assessed as inhibition of shoot height at 1 mg/L and at 25 degC/20 degC day/night temperature 14 hr photoperiod for 3 days. The data set is classed as organism-based. To be noted: in vivo. In outline:
as §1

A short description of data set [4]: Phytotoxicity against Zea mays (maize) assessed as inhibition of seed germination at 1 mg/L and at 27 degC in the dark for 3 days. Particulars: in vivo.
A short description of data set [5]: Phytotoxicity against Zea mays (maize) assessed as inhibition of fresh weight at 0.1 mg/L and at 25 degC/20 degC day/night temperature 14 hr photoperiod for 3 days. The data set is classed as organism-based. Particulars: in vivo. In outline:
as §1

A short description of data set [6]: Phytotoxicity against Zea mays (maize) assessed as inhibition of fresh weight at 0.05 mg/L and at 25 degC/20 degC day/night temperature 14 hr photoperiod for 3 days. The format is organism-based. Particulars: in vivo. Summed up: as §1
Data set [7] can be described thus: Phytotoxicity against Zea mays (maize) assessed as inhibition of root length at 1 mg/L and at 25 degC/20 degC day/night temperature 14 hr photoperiod for 3 days. The format is organism-based. Particulars: in vivo. Summed up:
as §1

Data set [8] is described as follows: Phytotoxicity against Zea mays (maize) assessed as inhibition of seed germination at 0.1 mg/L and at 27 degC in the dark for 3 days. To be noted: in vivo.
Data set [9] is described as follows: Phytotoxicity against Zea mays (maize) assessed as inhibition of root length at 0.1 mg/L and at 25 degC/20 degC day/night temperature 14 hr photoperiod for 3 days. The data set is classed as organism-based. To be noted: in vivo. Summed up:
as §1

Data set [10] can be described thus: Phytotoxicity against Zea mays (maize) assessed as inhibition of root length at 0.5 mg/L and at 25 degC/20 degC day/night temperature 14 hr photoperiod for 3 days. The data set is classed as organism-based. To be noted: in vivo. Summed up:
as §1

Data set [11] is described as follows: Phytotoxicity against Zea mays (maize) assessed as inhibition of seed germination at 0.5 mg/L and at 27 degC in the dark for 3 days. To be noted: in vivo.
Data set [12] in a line: Phytotoxicity against Zea mays (maize) assessed as inhibition of seed germination at 0.02 mg/L and at 27 degC in the dark for 3 days. To be noted: in vivo.
The nature of data set [13]: Phytotoxicity against Zea mays (maize) assessed as inhibition of shoot height at 0.5 mg/L and at 25 degC/20 degC day/night temperature 14 hr photoperiod for 3 days. Particulars: in vivo. The format is organism-based. In outline:
as §1

Data set [14] deals with Zea mays. In words: Induction of hydroxyl radical production in Zea mays (maize) root assessed as PBN adducts formation at 1 mg/L measured after 3 days by EPR analysis. The format is organism-based. Particulars: in vivo, 72 h. Summed up: as §2
Data set [15] in a line: Phytotoxicity against Zea mays (maize) assessed as inhibition of root length at 0.05 mg/L and at 25 degC/20 degC day/night temperature 14 hr photoperiod for 3 days. The format is organism-based. Particulars: in vivo. Summed up: as §1
The test system of data set [16] is Zea mays. In words: Induction of SOD activity in Zea mays (maize) root at 0.02 mg/L measured after 3 days. The format is organism-based. To be noted: in vivo, 72 h. In outline:
(§3)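 Maize roots after 3 days' exposure to DCPP enantiomers (0–1.0 mg L-1, test solutions renewed daily). Fresh roots (1.0 g) homogenized on ice in 0.05 M sodium phosphate buffer pH 7.8 with 1% (w/v) polyvinylpyrrolidone, then centrifuged 10 000 rpm, 10 min, 4 °C. The supernatant was used for enzyme assays, with protein by Bradford (BSA standard). Mean ± SEM of three replicate cultures.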

Data set [17] can be described thus: Phytotoxicity against Zea mays (maize) assessed as inhibition of root length at 0.02 mg/L and at 25 degC/20 degC day/night temperature 14 hr photoperiod for 3 days. To be noted: in vivo. The data set is classed as organism-based. In outline: as §1
Data set [18] can be described thus: Phytotoxicity against Zea mays (maize) assessed as inhibition of fresh weight at 0.5 mg/L and at 25 degC/20 degC day/night temperature 14 hr photoperiod for 3 days. To be noted: in vivo. The format is organism-based. Summed up:
as §1

A short description of data set [19]: Phytotoxicity against Zea mays (maize) assessed as inhibition of fresh weight at 0.02 mg/L and at 25 degC/20 degC day/night temperature 14 hr photoperiod for 3 days. The data set is classed as organism-based. To be noted: in vivo. Summed up:
as §1

Data set [20] concerns Zea mays. In words: Induction of POD activity in Zea mays (maize) root at 0.05 mg/L measured after 3 days. The data set is classed as organism-based. Particulars: in vivo, 72 h. Summed up: as §3
Data set [21] is described as follows: Phytotoxicity against Zea mays (maize) assessed as inhibition of shoot height at 0.1 mg/L and at 25 degC/20 degC day/night temperature 14 hr photoperiod for 3 days. To be noted: in vivo. The format is organism-based. Summed up:
as §1

Data set [22] in a line: Phytotoxicity against Zea mays (maize) assessed as inhibition of seed germination at 0.05 mg/L and at 27 degC in the dark for 3 days. To be noted: in vivo.
Data set [23] is described as follows: Phytotoxicity against Zea mays (maize) assessed as inhibition of fresh weight at 1 mg/L and at 25 degC/20 degC day/night temperature 14 hr photoperiod for 3 days. The format is organism-based. Particulars: in vivo. In outline: as §1
The nature of data set [24]: Phytotoxicity against Zea mays (maize) assessed as inhibition of shoot height at 0.02 mg/L and at 25 degC/20 degC day/night temperature 14 hr photoperiod for 3 days. The data set is classed as organism-based. To be noted: in vivo. In outline: as §1
Data set [25] deals with Zea mays. In words: Induction of POD activity in Zea mays (maize) root at 0.1 mg/L measured after 3 days. The format is organism-based. Particulars: in vivo, 72 h. Summed up:
as §3

The subject of data set [26] is Zea mays. In words: Induction of POD activity in Zea mays (maize) root at 0.02 mg/L measured after 3 days. To be noted: in vivo, 72 h. The data set is classed as organism-based. Summed up: as §3

The inhibition is the percentage by which the read-out fell short of the control. As for `CC(Oc1ccc(Cl)cc1Cl)C(=O)O` (racemic) [RAC-DICHLORPROP], the inhibition at 72 h, 0.05 mg/L came out at 4.02% in [1], 4.28% in data set [6], 19.3% in [15] and 8.38% in [22]. The Activity entry is reported as “Toxic” in data set [2], “Toxic” in data set [14], “Non-toxic” in [16] and “Toxic” in [20]. Moreover, the inhibition at 72 h, 1 mg/L in [3] was 31.1%; in data set [4], 31.7%; in [7] it was 40.1%; in [23], 39.7%. In addition, the inhibition at 72 h, 0.1 mg/L was 10% in data set [5], 12.2% in data set [8], 24.5% in data set [9] and 7.9% in data set [21]. Besides, the inhibition at 72 h, 0.5 mg/L in data set [10] was determined as 36.7%; in data set [11], 21.4%; in [13], 17.6%; in [18], 31.3%. Also, the inhibition at 72 h, 0.02 mg/L was 3.57% in [12], 12.7% in data set [17], 2.75% in [19] and 2.14% in data set [24].

On to `C[C@H](Oc1ccc(Cl)cc1Cl)C(=O)O` [(S)-DICHLORPROP], for which the inhibition at 72 h, 0.05 mg/L in data set [1] worked out at 3.12%; in data set [6], 2.94%; in data set [15] it was 17.3%; in data set [22], 4.75%. For the same compound, the Activity result is listed as “Toxic” in data set [2], “Toxic” in data set [14], “Toxic” in data set [25] and “Non-toxic” in data set [16]. Further, the inhibition at 72 h, 1 mg/L in data set [3] stood at 30.6%; in data set [4], 21.9%; in data set [7], 39.9%; in data set [23] it was 38.1%. The inhibition at 72 h, 0.1 mg/L was found to be 9.5% in data set [5], 9.67% in data set [8], 22.7% in data set [9] and 6.28% in data set [21]. Besides, the inhibition at 72 h, 0.5 mg/L in [10] is 34.9%; in data set [11] it was 11.4%; in data set [13], 15.9%; in data set [18] it was 30.2%. Also, the inhibition at 72 h, 0.02 mg/L came out at 2.1% in data set [12], 11.4% in data set [17], 2.12% in data set [19] and 2.06% in data set [24].

`C[C@@H](Oc1ccc(Cl)cc1Cl)C(=O)O` [(R)-DICHLORPROP]: the Activity entry in data set [26], in data set [2], in [14] and in [16] was “Toxic” each time. In addition, the inhibition at 72 h, 0.05 mg/L in data set [1] is 5.27%; in [6], 14.8%; in data set [15], 23.5%; in data set [22], 10.7%. Further, the inhibition at 72 h, 1 mg/L in [3] was found to be 36.7%; in data set [4], 41.4%; in data set [7] it was 42%; in data set [23], 42.7%. The inhibition at 72 h, 0.1 mg/L in data set [5] worked out at 24.6%; in [8], 16.1%; in data set [9], 26.6%; in data set [21], 8.61%. The inhibition at 72 h, 0.5 mg/L came to 38.4% in data set [10], 34.9% in data set [11], 20.7% in data set [13] and 36.7% in [18]. In addition, the inhibition at 72 h, 0.02 mg/L was determined as 6.64% in data set [12], 14.3% in data set [17], 5.76% in [19] and 3.52% in data set [24].
